This note sets out measurements from ChEMBL document CHEMBL5252635, “The Mycobacterium tuberculosis mycothiol S-transferase is divalent metal-dependent for mycothiol binding and transfer” (2023).

Converted amounts (≈) assume the structure as drawn.

For assay [1], the system named is Mycobacterium tuberculosis. In words: Antibacterial activity against Mycobacterium tuberculosis rv0443 knockout strain incubated for 10 days by resazurin dye based microtiter plate assay. Type of assay: functional. The note with it: rv0443, 240 h, time 10 day. The essentials:
(§1)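 MIC in 7H9-ADC-Tween 80 medium. Strains (CDC1551 WT, rv0443 KO) grown to mid-log (OD600 ~0.8), diluted to OD600 0.01, exposed to serial antibiotic dilutions for 10 days at 37 °C; MIC read by resazurin blue test.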

Assay [2] deals with Mycobacterium tuberculosis. The assay is described as follows: Antibacterial activity against wild type Mycobacterium tuberculosis CDC1551 incubated for 10 days by resazurin dye based microtiter plate assay. Format: functional. The note with it: CDC1551, 240 h, time 10 day. The essentials:
as §1

As for `CO[C@H]1/C=C/O[C@@]2(C)Oc3c(C)c(O)c4c(O)c(c(/C=N/N5CCN(C)CC5)c(O)c4c3C2=O)NC(=O)/C(C)=C\C=C\[C@H](C)[C@H](O)[C@@H](C)[C@@H](O)[C@@H](C)[C@H](OC(C)=O)[C@@H]1C` [RIFAMPIN], the MIC in assay [1] and in assay [2] was 2.5 ng/mL (≈ 3.04 nM) each time.

What is called MIC is the least concentration at which growth counts as inhibited. Read a high MIC as a less susceptible organism.
